# From ChEMBL document CHEMBL1138479, “Synthesis and antiplasmodial activity of aminoalkylamino-substituted neocryptolepine derivatives” (J Med Chem, 2009)
# Columns and labels:
# Plasmodium falciparum = test: Antiplasmodial activity against chloroquine-sensitive Plasmodium falciparum Ghana in human erythrocytes after 72 hrs by Malstat assay; format: functional, organism-based
# Procedure, shortened: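 P. falciparum Ghana strain grown in human erythrocytes in RPMI-1640 at 37 °C under 3% O2, 4% CO2, 93% N2. Exposure to compounds lasted 72 h. Multiplication was read by Malstat with absorbance at 655 nm, and % growth inhibition was taken against negative blanks.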
# [1] = Cytotoxicity against human MRC5 SV2 cells after 72 hrs by resazurin-based fluorometric assay; format: cell-based; details: MRC5, 72 h
# Procedure, shortened: (§1)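 MRC-5 SV2 fibroblasts were kept in MEM with 20 mM L-glutamine and 5% FCS at 37 °C, 5% CO2. Cells were seeded at 10⁴/well onto prediluted compounds and incubated 72 h. Viability was read fluorimetrically after resazurin addition.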
# [2] = Selectivity index, ratio of IC50 for human MRC5 SV2 cells to IC50 for chloroquine-sensitive Plasmodium falciparum Ghana; format: toxicity, cell-based; details: read-out: Ratio IC50
# Nucleic Acid = test: Binding affinity to DNA assessed as intercalation after 24 hrs by DNA-methyl green assay; format: nucleic-acid assay
# Procedure, shortened: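 DNA-methyl green reagent (20 mg in 100 mL 0.05 M Tris HCl pH 7.5 with 7.5 mM MgSO4, stirred 24 h at 37 °C) was added to dried compound. A620 was read at 0 and after 24 h at 25 °C. […] Cryptolepine was the positive control.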
# [3] = target: T1, Histidine-rich protein PFHRP-II (Plasmodium falciparum, UniProt P05227); test: Inhibition of beta-hematin formation after 18 hrs by microtiter plate assay; format: functional
# T1 sequence (P05227 whole entry): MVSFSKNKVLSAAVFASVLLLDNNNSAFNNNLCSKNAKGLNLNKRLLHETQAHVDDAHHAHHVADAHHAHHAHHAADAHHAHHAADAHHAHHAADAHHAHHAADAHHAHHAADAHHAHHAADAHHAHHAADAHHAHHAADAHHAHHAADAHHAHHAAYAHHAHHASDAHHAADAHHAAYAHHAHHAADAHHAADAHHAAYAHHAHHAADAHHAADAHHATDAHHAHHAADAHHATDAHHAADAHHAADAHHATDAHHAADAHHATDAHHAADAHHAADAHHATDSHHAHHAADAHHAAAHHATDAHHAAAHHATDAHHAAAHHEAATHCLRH
# [4] = target: T1, Histidine-rich protein PFHRP-II; test: (§2) Inhibition of beta-hematin formation at 5 milliequivalent after 18 hrs by microtiter plate assay; format: functional
# MRC5 = test: Cytotoxicity against human MRC5 cells; format: cell-based; procedure, shortened: as §1
# [5] = target: T2, Histidine-rich protein PFHRP-II (Plasmodium falciparum) (UniProt P05227); test: as §2; format: functional
# T2 sequence (whole entry): T1 sequence (P05227 whole entry)
SMILES,IC50 (Plasmodium falciparum) [µM],IC50 [1] [µM],selectivity ratio [2],IC50 (Nucleic Acid) [µM],IC50 [3] [milliequivalent],IC50 [4],IC50 (MRC5) [µM],inhibition [5] [%]
Cn1c2nc3ccccc3c-2c(Cl)c2ccccc21 [11-CHLORONEOCRYPTOLEPINE],> 64,5,< 0.08,–,–,–,–,–
OCCN1CCN(c2c3cc(Cl)ccc3nc3[nH]c4ccccc4c23)CC1,2.34,2,0.9,> 1000,2,–,–,–
Cn1c2nc3cc(Cl)ccc3c-2cc2ccccc21,> 64,> 64,–,> 1000,1.55,–,–,–
Clc1ccc2nc3[nH]c4ccccc4c3c(Cl)c2c1,> 64,> 64,–,> 1000,–,Not Active,–,–
Cn1c2nc3ccccc3c-2c(NCCN2CCCC2)c2cc(Cl)ccc21,< 0.25,< 0.25,–,186,–,Not Active,–,–
Cn1c2nc3ccccc3c-2cc2cc(Br)ccc21,–,> 32,> 5,> 400,1.77,–,> 32,–
CCN(CC)CCCC(C)Nc1c2ccc(Cl)cc2nc2[nH]c3ccccc3c12 (stereo not given),0.14,15,107,> 1000,4.43,–,–,–
Cn1c2nc3ccccc3c-2c(Cl)c2ccc(Cl)cc21,> 64,27,< 0.4,–,1.14,–,–,–
CCN(CC)CCCC(C)Nc1ccc2cc3c4ccccc4nc-3n(C)c2c1 (stereo not given),0.015,16,1070,–,–,–,–,–
CCN(CC)CCCC(C)Nc1c2c3ccccc3nc-2n(C)c2cc(Cl)ccc12 (stereo not given),0.13,14,108,248,5.25,–,–,–
CCN(CC)CCCC(C)Nc1ccc2nc3n(C)c4ccccc4cc-3c2c1 (stereo not given),0.14,16,114,446,–,–,–,< 20
CN(C)CCNc1c2cc(Cl)ccc2nc2[nH]c3ccccc3c12,0.4,> 64,> 160,> 1000,3.68,–,–,–
CCN(CC)CCCC(C)Nc1c2c3ccccc3nc-2n(C)c2cccc(Cl)c12 (stereo not given),0.35,21,60,> 1000,–,–,–,< 20
CCN(CC)CCCC(C)Nc1c2c(Cl)cccc2nc2[nH]c3ccccc3c12 (stereo not given),1.2,20,17,> 1000,3.05,–,–,–
CCN(CC)CCCC(C)Nc1ccc2c(c1)cc1c3ccccc3nc-1n2C (stereo not given),0.03,7.2,240,128,1.45,–,–,–
Cn1c2nc3ccccc3c-2cc2ccccc21 [NEOCRYPTOLEPINE],–,11,0.4,–,5.97,–,–,–
Cn1c2nc3ccccc3c-2c(Cl)c2c(Cl)cccc21,39,34,0.9,> 1000,–,Not Active,–,–
Cn1c2nc3ccc(Cl)cc3c-2cc2ccccc21,29,> 64,> 2,> 1000,1.23,–,–,–
CCN1CCCC1CNc1c2c3ccccc3nc-2n(C)c2ccc(Cl)cc12 (stereo not given),< 0.25,0.4,> 2,645,–,Not Active,–,–
